M5 antag: CHRM5 antagonism in calcium assay; P08912; CHO-hM5 cells, Fluo-8 calcium fluorescence, ACh EC80; inhibition, % at 3 µM; 360,000 compounds, 0.59% hits; AID 624040;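 active means inhibition above a per-plate cutoff, the mean of that plate's test compounds plus 3 SD, cut at about 27% in these data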
Target sequence (P08912 whole entry, looked up): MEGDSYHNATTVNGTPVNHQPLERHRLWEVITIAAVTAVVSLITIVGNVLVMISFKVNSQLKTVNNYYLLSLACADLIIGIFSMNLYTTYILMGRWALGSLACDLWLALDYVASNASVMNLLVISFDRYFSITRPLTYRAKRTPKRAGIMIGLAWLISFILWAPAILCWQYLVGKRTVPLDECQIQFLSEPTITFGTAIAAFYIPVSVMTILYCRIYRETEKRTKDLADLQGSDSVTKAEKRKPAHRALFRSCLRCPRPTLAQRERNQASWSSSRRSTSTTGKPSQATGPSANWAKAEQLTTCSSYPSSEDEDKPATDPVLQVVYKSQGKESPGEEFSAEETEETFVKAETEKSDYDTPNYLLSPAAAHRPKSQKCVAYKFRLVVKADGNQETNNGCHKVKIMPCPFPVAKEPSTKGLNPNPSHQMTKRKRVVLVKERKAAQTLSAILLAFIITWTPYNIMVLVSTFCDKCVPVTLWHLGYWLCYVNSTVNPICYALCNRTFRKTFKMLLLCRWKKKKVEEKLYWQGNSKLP
CHRM5 PAM: CHRM5 positive allosteric modulation. P08912. CHO-K1 hM5, Fluo-8 calcium, ACh EC20 PAM; 0% = ACh EC20, 100% = ACh EC100. activation, % at 3 µM. 360,000 compounds, 0.3% hits. AID 624038;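 active means activation above the run cutoff, the mean activation of all test compounds plus 3 SD, cut at about 18% in these data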
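Measured by: Fluo-8 calcium fluorescence; material: human M5 receptor in CHO-K1 cells; schedule: Post-acetylcholine fluorescence recording 140 s; benchmarks: low control EC20 acetylcholine (0%), high control EC100 acetylcholine (100%); read-out: Max/basal fluorescence ratio as % of EC20–EC100 ACh window; compound: single dose, 3 µM nominal final test concentration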
M5 ag: CHRM5 agonism in calcium assay. P08912. CHO-K1 hM5 cells, Fluo-8 calcium fluorescence; 0% DMSO wells, 100% maximal acetylcholine response. activation, % at 3 µM. 360,000 compounds, 0.19% hits. AID 624037;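 active means activation above the run's mean over test compounds plus 3 SD, cut at about 23% in these data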;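 further: signal is peak over basal fluorescence ratio across the kinetic read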
M4 antag: antagonists of human muscarinic M4 receptor (CHRM4); CHO-hM4 cells, ACh EC80, Fluo-8 calcium fluorescence; inhibition, % at 3 µM; 360,000 compounds, 0.73% hits; AID 624125;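 active means inhibition above its plate's cutoff, the mean inhibition of sample wells plus 3 SD, cut at about 27% in these data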
CHRM4 agonist: agonists of human muscarinic M4 receptor (CHRM4); activation, % at 3 µM; AID 624127; P08173; 360,000 compounds, 0.14% hits; CHO-K1 hM4/Gqi5, Fluo-8 calcium fluorescence; vehicle 0%, full acetylcholine response 100%;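 active means activation above the run mean over all test wells plus 3 SD, cut at about 32% in these data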;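 further: peak over basal fluorescence ratio per well then scaled between controls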
M4 PAM: CHRM4 positive allosteric modulation; 360,000 compounds, 0.4% hits; CHO-K1 hM4/Gqi5, Fluo-8 calcium fluorescence, ACh EC20; 0% = ACh EC20, 100% = maximal ACh; activation, % at 3 µM; P08173; AID 624126;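 active means activation above its plate's cutoff, the mean activation of sample wells plus 3 SD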
A number is an active result; i = inactive; ! = a repeat was not active. Most compounds without a hit are left out; they make up all but 1.8% or so of the library.

SMILES | M5 antag | CHRM5 PAM | M5 ag | M4 antag | CHRM4 agonist | M4 PAM
CC(C)C(C)N(Cc1cccc(C(=O)O)c1)C(=O)c1ccc2ccccc2n1 (configuration not stated) | i | 22 | i | i | i | i
Cc1nc(NC(=O)c2ccccc2)sc1-c1cc(C(=O)NCCO)nn1Cc1ccccc1 | i | i | i | i | i | i
CC1CCN(c2ccc3c(c2)S(=O)(=O)c2cccc(C(=O)NC[C@@H]4CCCO4)c2C3=O)CC1 | i | i | i | i | i | i
CCCN1CCN(C(=O)c2cc3c(s2)-c2ccccc2OC3)CC1 | i | i | i | i | i | i
CN(Cc1ccccc1O)CC1CCCN(CCc2ccc(Cl)cc2)C1 (configuration not stated) | i | i | i | 37 | i | i
CC1CCN(CCc2nc3cc(NC(=O)C(C)C)ccc3n2C)CC1 | 69 | i | i | 58 | i | i
CCOC(=O)c1ccc(Oc2c(C)oc3c(CN4CCN(C)CC4)c(O)ccc3c2=O)cc1 | i | i | i | 33 | i | i
COc1cc(C(=O)OCC(=O)NC2CCCCCC2)ccc1OCC(C)C | i | i | i | i | i | i
Cc1cc(/C=C2/SC(=S)N(c3ccc([N+](=O)[O-])cc3)C2=O)c(C)n1-c1cccnc1 | i | i | i | i | i | i
O=C(COc1ccccc1)N1c2ccccc2Sc2ccccc21 | i | i | i | i | i | i
CCCCN(C(=O)c1cccs1)C1CCS(=O)(=O)C1 (configuration not stated) | i | i | i | i | i | i
O=C1CC(c2ccc(F)cc2)Sc2ccccc2N1 (configuration not stated) | i | i | i | i | i | i
Cc1ccc(NC(=O)c2sc3nc(C)cc(C)c3c2N)cc1 | i | i | i | i | i | 15.6
Cc1sc2ncnc(N3CCC(C(=O)Nc4ccc(Cl)cc4Cl)CC3)c2c1C | i | i | i | i | i | 38.3
COc1ccccc1Cc1noc(COc2cccc(C)c2C)n1 | i | i | i | i | i | 34
COc1cc(Cl)ccc1NC(=S)N(CCN1CCOCC1)C1CCN(C(C)=O)CC1 | i | i | i | 61.4 | i | i
O=C(O)c1cccc(-c2csc(C(O)c3cccc(Cl)c3)n2)c1 (configuration not stated) | i | i | i | i | i | i
CC(C)CNC(=O)C1(C)CCCCCN1C(=O)c1csnn1 (configuration not stated) | i | i | i | i | i | 19
CC1(C)N=C(N)N=C(N)N1c1ccc(CCCCc2ccccc2)cc1 | 41 | i | i | i | i | i
COc1ccc2c(c1OC)C(=O)N1C2SC[C@H]1C(=O)NC1CCCCC1 (some centres not stated) | i | i | 38 | i | i | i
Cn1c(=O)c2c(nc(N3CCCCC3)n2CCSc2nc3ccccc3s2)n(C)c1=O | i | i | i | i | i | 37.5
CC(O)CN(C)CC/C=C1/c2ccccc2CSc2ccccc21 (configuration not stated) | i | i | i | i | i | i
COC(CN(C)C(=O)C1CCCN(S(=O)(=O)c2ccc3c(c2)oc(=O)n3C)C1)OC (configuration not stated) | i | i | i | i | i | i
O=C1c2ccccc2-c2onc3ccc(NCc4ccco4)c1c23 | i | i | i | i | i | i
CCOC(=O)N1CCC(NC(=O)c2cc3c(-c4cccc(OC)c4)nn(C)c3s2)CC1 | i | i | i | i | i | 19
SMILES | M5 antag | CHRM5 PAM | M5 ag | M4 antag | CHRM4 agonist | M4 PAM
CC[N+](C)(C)CCN(Cc1ccc(Cl)cc1)c1ccccn1 | 47 | i | i | i | i | i
NC(=O)C[N+]1(CC#CC(O)(c2ccccc2)c2ccccc2)CCCC1 | 34 | i | i | 33 | i | i
O=C(NC(=S)NN1CCCCC1c1cccnc1)c1ccc(Cl)cc1Cl (configuration not stated) | i | 22 | i | i | i | i
CCN(Cc1ccncc1)C(=O)C(CO)c1ccccc1 (configuration not stated) | 87 | i | i | 89 | i | i
CC(=O)Nc1ccc(S(=O)(=O)CCC#N)cc1 | i | 40 | i | i | i | i
CC(=O)Nc1cccc(-c2ccnc3c2CC(C(=O)NCC2CCOCC2)O3)c1 (configuration not stated) | i | i | i | i | i | i

Screening results deposited in PubChem BioAssay by The Scripps Research Institute Molecular Screening Center.
